Experimental data published in publication PMC11964553 (Materials Today Bio, 2025).

Key:
[1] = Tissue quantification of Om and As in tumor; assay type: in vivo, BALB/c mice
How it was run: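 Orthotopic 4T1-luc tumor-bearing female BALB/c mice were dosed i.v. with free drug combination or co-loaded liposome. Tumor and organs were collected at 1, 2, 4, 6, 8, 10, 12 and 24 h, weighed, and homogenized in cold methanol at 4 °C, then spun at 12,000 rpm for 10 min at 4 °C. The pellet was re-extracted with cold chloroform and the supernatants pooled. Parameters came from a non-compartmental model; n = 6.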

[2] = cited from earlier work
[3] = Plasma pharmacokinetics in orthotopic 4T1 tumor-bearing mice; assay type: in vivo, BALB/c mice

Cmax of As in tumor ([1]; i.v., n = 6) [ng/mL]	MRT of As in tumor ([1]; i.v., n = 6) [h]	AUC of As in tumor ([1]; time 0–24 h, i.v., n = 6) [ng·h/mL]	Cmax of As in plasma ([3]; i.v. 2.0 mg/kg Om and 1.5 mg/kg As, 4T1 tumor-bearing mice, n = 6) [ng/mL]	MRT of As in plasma ([3]; i.v., n = 6) [h]	Tmax of As in plasma ([3]; i.v., n = 6) [h]	t1/2 of As in plasma ([3]; i.v., n = 6) [h]	AUC of As in plasma ([3]; time 0–24 h, i.v., n = 6) [ng·h/mL]	AUC ([1]; BALB/c, mouse, iv, 2 mg/kg) [ng·h/mL]	Cmax ([1]; BALB/c, mouse, iv, 2 mg/kg) [ng/mL]	MRT ([1]; BALB/c, mouse, iv, 2 mg/kg) [h]	AUC ([3]; BALB/c, mouse, iv, 2 mg/kg) [ng·h/mL]	Cmax ([3]; BALB/c, mouse, iv, 2 mg/kg) [ng/mL]	MRT ([3]; BALB/c, mouse, iv, 2 mg/kg) [h]	Tmax ([3]; BALB/c, mouse, iv, 2 mg/kg) [h]	half-life ([3]; BALB/c, mouse, iv, 2 mg/kg) [h]	SMILES	Solubility [2]	log partition coefficient (log P) [2]
0.64 ± 0.26	5.36 ± 2.05	6.04 ± 2.43	52.22 ± 9.04	1.73 ± 0.50	0.17 ± 0.01	1.73 ± 1.03	38.77 ± 12.39	–	–	–	–	–	–	–	–	CC(C)(O)[C@@H]1CC[C@](C)([C@H]2[C@@H](O)C[C@@]3(C)[C@@H]4C[C@H](O[C@@H]5O[C@H](CO)[C@@H](O)[C@H](O)[C@H]5O)[C@H]5C(C)(C)[C@@H](O[C@@H]6OC[C@@H](O)[C@H](O)[C@H]6O)CC[C@@]56C[C@@]46CC[C@]23C)O1 [Free As, Astragaloside IV]	poor solubility	–
–	–	–	–	–	–	–	–	6.09 ± 3.96	0.92 ± 0.43	6.95 ± 2.83	1.01 ± 0.25	1.75 ± 0.31	2.12 ± 1.19	0.17 ± 0.01	5.66 ± 2.12	O=C1CCC[C@@H]2[C@H]3CCC[N+]4([O-])CCC[C@@H](CN12)[C@@H]34 (stereo partly drawn) [Free Om, oxymatrine]	–	low
